Results from PMC1389615 (The Journal of General Physiology, 2004).
Positions count from the first letter of the chain named.

Key:
Test in all cases: inside-out patch clamp, block of cGMP-activated current, Hill fit
Format in all cases: cell-based
CNGA1 [1] = biological target: T1, CNGA1 (Bos taurus, UniProt Q00194, R342Y)
T1 sequence (Q00194 1-690 R342Y): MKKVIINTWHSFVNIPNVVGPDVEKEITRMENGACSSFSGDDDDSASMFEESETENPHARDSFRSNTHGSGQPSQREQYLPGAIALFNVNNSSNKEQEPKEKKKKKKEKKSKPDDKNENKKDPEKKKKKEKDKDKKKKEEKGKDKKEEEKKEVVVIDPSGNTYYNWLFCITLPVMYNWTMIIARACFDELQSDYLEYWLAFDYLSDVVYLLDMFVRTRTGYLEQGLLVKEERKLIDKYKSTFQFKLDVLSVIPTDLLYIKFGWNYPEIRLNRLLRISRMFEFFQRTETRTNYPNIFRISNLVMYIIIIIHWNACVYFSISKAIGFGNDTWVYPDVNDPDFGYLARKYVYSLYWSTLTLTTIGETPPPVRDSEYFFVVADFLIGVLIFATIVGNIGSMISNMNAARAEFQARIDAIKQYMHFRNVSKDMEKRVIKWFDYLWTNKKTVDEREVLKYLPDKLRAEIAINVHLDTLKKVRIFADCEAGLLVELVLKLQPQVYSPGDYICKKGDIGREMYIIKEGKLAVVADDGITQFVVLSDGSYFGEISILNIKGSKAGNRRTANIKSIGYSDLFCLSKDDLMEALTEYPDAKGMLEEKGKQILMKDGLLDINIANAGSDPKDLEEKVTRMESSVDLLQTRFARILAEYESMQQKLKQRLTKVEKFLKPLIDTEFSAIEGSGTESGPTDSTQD

CNGA1 [2] = biological target: T2, CNGA1 (Bos taurus, UniProt Q00194, R342D)
T2 sequence (Q00194 1-690 R342D): T1 sequence (Q00194 1-690 R342Y) with Y342D

CNGA1 [3] = biological target: T3, CNGA1 (Bos taurus, UniProt Q00194)
T3 sequence (Q00194 1-690): T1 sequence (Q00194 1-690 R342Y) with Y342R
Summary of the method: (§1)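 Channels expressed in Xenopus oocytes 2–10 d after cRNA injection; inside-out patches, room temperature. […] Blocker applied at 0 mV with 20-ms steps to +20 mV every 5 s. Currents were cGMP-free subtracted. Hill fit, SEM, n = 5–7 patches.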

CNGA2 = biological target: T4, CNGA2 (Rattus norvegicus, UniProt Q00195)
T4 sequence (Q00195 1-664): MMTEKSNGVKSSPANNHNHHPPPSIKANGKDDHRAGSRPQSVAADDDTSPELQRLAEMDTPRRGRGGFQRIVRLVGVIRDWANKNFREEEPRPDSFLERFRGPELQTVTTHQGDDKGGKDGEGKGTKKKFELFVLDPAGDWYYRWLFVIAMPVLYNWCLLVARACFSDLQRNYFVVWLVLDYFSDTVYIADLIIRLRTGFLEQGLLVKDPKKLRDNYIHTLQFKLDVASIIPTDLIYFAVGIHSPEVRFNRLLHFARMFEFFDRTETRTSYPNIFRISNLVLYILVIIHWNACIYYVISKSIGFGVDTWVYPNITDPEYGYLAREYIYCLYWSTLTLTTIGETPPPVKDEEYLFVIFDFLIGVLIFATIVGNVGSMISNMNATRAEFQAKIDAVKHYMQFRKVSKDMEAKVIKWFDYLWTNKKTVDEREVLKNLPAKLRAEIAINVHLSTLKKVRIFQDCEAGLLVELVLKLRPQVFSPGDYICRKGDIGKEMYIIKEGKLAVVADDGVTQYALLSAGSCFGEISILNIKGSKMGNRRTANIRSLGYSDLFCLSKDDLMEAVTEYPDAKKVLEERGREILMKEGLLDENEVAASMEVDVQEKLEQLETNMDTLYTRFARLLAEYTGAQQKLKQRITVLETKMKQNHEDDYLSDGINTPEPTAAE
Summary of the method: as §1

- IC50 (CNGA1 [1]): 91 ± 0.1 nM
- IC50 (CNGA1 [2]): 123 ± 0.2 nM
- IC50 (CNGA1 [3]): 189 ± 4.19 nM
- IC50 (CNGA2): 2400 ± 290 nM
SMILES: Cc1cc(N)c2ccccc2[n+]1CCCCCCCCCC[n+]1c(C)cc(N)c2ccccc21 [dequalinium]
